Measurements reported in ChEMBL document CHEMBL5376013, “Design, synthesis and biological evaluation of novel morpholinopyrimidine-5-carbonitrile derivatives as dual PI3K/mTOR inhibitors” (RSC Med Chem, 2024).

How the values were obtained:
Type in all cases: functional
Conditions in all cases: read-out: GI
HL-60 = experiment: Antitumor activity against human HL-60 cells assessed as growth inhibition at 10 uM relative to control
Method in brief: (§1)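 After drug addition, plates were incubated 48 h at 37 °C under 5% CO2. Adherent cells were fixed with cold TCA (10% final, 60 min, 4 °C) and suspension cells with 16% final TCA. Staining used 0.4% SRB in 1% acetic acid, solubilized in 10 mM trizma, read at A515. Percent growth was calculated from time-zero, control and treated absorbances.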

RPMI-8226 = experiment: Antitumor activity against human RPMI-8226 cells assessed as growth inhibition at 10 uM relative to control; method in brief: as §1
SR = experiment: Antitumor activity against human SR cells assessed as growth inhibition at 10 uM relative to control
Method in brief: (§2)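 Drug exposure 48 h at 37 °C, 5% CO2. Adherent cells fixed with cold TCA (10% final), suspension cells with TCA (16% final). Stained with 0.4% SRB in 1% acetic acid, dissolved in 10 mM Tris, A515. Growth relative to time-zero and untreated control.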

EKVX = experiment: Antitumor activity against human EKVX cells assessed as growth inhibition at 10 uM relative to control; method in brief: as §1
HOP-62 = experiment: Antitumor activity against human HOP-62 cells assessed as growth inhibition at 10 uM relative to control; method in brief: as §1
HOP-92 = experiment: Antitumor activity against human HOP-92 cells assessed as growth inhibition at 10 uM relative to control; method in brief: as §1
NCI-H226 = experiment: Antitumor activity against human NCI-H226 cells assessed as growth inhibition at 10 uM relative to control; method in brief: as §1
NCI-H23 = experiment: Antitumor activity against human NCI-H23 cells assessed as growth inhibition at 10 uM relative to control; method in brief: as §1
NCI-H322M = experiment: Antitumor activity against human NCI-H322M cells assessed as growth inhibition at 10 uM relative to control; method in brief: as §1
NCI-H460 = experiment: Antitumor activity against human NCI-H460 cells assessed as growth inhibition at 10 uM relative to control; method in brief: as §1
NCI-H522 = experiment: Antitumor activity against human NCI-H522 cells assessed as growth inhibition at 10 uM relative to control; method in brief: as §1
COLO 205 = experiment: Antitumor activity against human COLO 205 cells assessed as growth inhibition at 10 uM relative to control; method in brief: as §1
HCC 2998 = experiment: Antitumor activity against human HCC 2998 cells assessed as growth inhibition at 10 uM relative to control; method in brief: as §1
HCT-116 = experiment: Antitumor activity against human HCT-116 cells assessed as growth inhibition at 10 uM relative to control; method in brief: as §1
HT-29 = experiment: Antitumor activity against human HT-29 cells assessed as growth inhibition at 10 uM relative to control; method in brief: as §1
KM12 = experiment: Antitumor activity against human KM12 cells assessed as growth inhibition at 10 uM relative to control; method in brief: as §1
SW-620 = experiment: Antitumor activity against human SW-620 cells assessed as growth inhibition at 10 uM relative to control; method in brief: as §2
SF-268 = experiment: Antitumor activity against human SF-268 cells assessed as growth inhibition at 10 uM relative to control; method in brief: as §1
SF-295 = experiment: Antitumor activity against human SF-295 cells assessed as growth inhibition at 10 uM relative to control; method in brief: as §1
SF-539 = experiment: Antitumor activity against human SF-539 cells assessed as growth inhibition at 10 uM relative to control; method in brief: as §1
SNB-19 = experiment: Antitumor activity against human SNB-19 cells assessed as growth inhibition at 10 uM relative to control; method in brief: as §2
SNB-75 = experiment: Antitumor activity against human SNB-75 cells assessed as growth inhibition at 10 uM relative to control; method in brief: as §2
U-251 = experiment: Antitumor activity against human U-251 cells assessed as growth inhibition at 10 uM relative to control; method in brief: as §2
Malme-3M = experiment: Antitumor activity against human Malme-3M cells assessed as growth inhibition at 10 uM relative to control; method in brief: as §1
M14 = experiment: Antitumor activity against human M14 cells assessed as growth inhibition at 10 uM relative to control; method in brief: as §1
MDA-MB-435 = experiment: Antitumor activity against human MDA-MB-435 cells assessed as growth inhibition at 10 uM relative to control; method in brief: as §1
SK-MEL-2 = experiment: Antitumor activity against human SK-MEL-2 cells assessed as growth inhibition at 10 uM relative to control; method in brief: as §1
SK-MEL-28 = experiment: Antitumor activity against human SK-MEL-28 cells assessed as growth inhibition at 10 uM relative to control; method in brief: as §2
SK-MEL-5 = experiment: Antitumor activity against human SK-MEL-5 cells assessed as growth inhibition at 10 uM relative to control; method in brief: as §2
UACC-257 = experiment: Antitumor activity against human UACC-257 cells assessed as growth inhibition at 10 uM relative to control; method in brief: as §2
UACC-62 = experiment: Antitumor activity against human UACC-62 cells assessed as growth inhibition at 10 uM relative to control; method in brief: as §2
IGROV-1 = experiment: Antitumor activity against human IGROV-1 cells assessed as growth inhibition at 10 uM relative to control; method in brief: as §1
OVCAR-4 = experiment: Antitumor activity against human OVCAR-4 cells assessed as growth inhibition at 10 uM relative to control; method in brief: as §1
OVCAR-5 = experiment: Antitumor activity against human OVCAR-5 cells assessed as growth inhibition at 10 uM relative to control; method in brief: as §1
NCI/ADR-RES = experiment: Antitumor activity against human NCI-ADR-RES cells assessed as growth inhibition at 10 uM relative to control; method in brief: as §1
SK-OV-3 = experiment: Antitumor activity against human SK-OV-3 cells assessed as growth inhibition at 10 uM relative to control; method in brief: as §2
786-0 = experiment: Antitumor activity against human 786-0 cells assessed as growth inhibition at 10 uM relative to control; method in brief: as §1
A498 = experiment: Antitumor activity against human A498 cells assessed as growth inhibition at 10 uM relative to control; method in brief: as §1
CAKI-1 = experiment: Antitumor activity against human CAKI-1 cells assessed as growth inhibition at 10 uM relative to control; method in brief: as §1
RXF 393 = experiment: Antitumor activity against human RXF 393 cells assessed as growth inhibition at 10 uM relative to control; method in brief: as §1
SN12C = experiment: Antitumor activity against human SN12C cells assessed as growth inhibition at 10 uM relative to control; method in brief: as §2
TK-10 = experiment: Antitumor activity against human TK-10 cells assessed as growth inhibition at 10 uM relative to control; method in brief: as §2
UO-31 = experiment: Antitumor activity against human UO-31 cells assessed as growth inhibition at 10 uM relative to control; method in brief: as §2
MDA-MB-231 = experiment: Antitumor activity against human MDA-MB-231 cells assessed as growth inhibition at 10 uM relative to control; method in brief: as §1
Hs-578T = experiment: Antitumor activity against human Hs-578T cells assessed as growth inhibition at 10 uM relative to control; method in brief: as §1
T47D = experiment: Antitumor activity against human T47D cells assessed as growth inhibition at 10 uM relative to control; method in brief: as §2

SMILES: N#Cc1c(-c2ccc(Cl)cc2)nc(N/N=C/c2cccc(Br)c2)nc1N1CCOCC1
- inhibition of growth at 10 µM (HL-60): 59.4%
- inhibition of growth at 10 µM (RPMI-8226): 44%
- inhibition of growth at 10 µM (SR): < 1%
- inhibition of growth at 10 µM (EKVX): 31.2%
- inhibition of growth at 10 µM (HOP-62): < 1%
- inhibition of growth at 10 µM (HOP-92): 28.8%
- inhibition of growth at 10 µM (NCI-H226): 28.8%
- inhibition of growth at 10 µM (NCI-H23): < 1%
- inhibition of growth at 10 µM (NCI-H322M): < 1%
- inhibition of growth at 10 µM (NCI-H460): 13.1%
- inhibition of growth at 10 µM (NCI-H522): < 1%
- inhibition of growth at 10 µM (COLO 205): 56%
- inhibition of growth at 10 µM (HCC 2998): < 1%
- inhibition of growth at 10 µM (HCT-116): 38.5%
- inhibition of growth at 10 µM (HT-29): 71%
- inhibition of growth at 10 µM (KM12): 19%
- inhibition of growth at 10 µM (SW-620): 68.5%
- inhibition of growth at 10 µM (SF-268): 10.8%
- inhibition of growth at 10 µM (SF-295): < 1%
- inhibition of growth at 10 µM (SF-539): 21.2%
- inhibition of growth at 10 µM (SNB-19): < 1%
- inhibition of growth at 10 µM (SNB-75): 23.2%
- inhibition of growth at 10 µM (U-251): 38.4%
- inhibition of growth at 10 µM (Malme-3M): < 1%
- inhibition of growth at 10 µM (M14): 37.6%
- inhibition of growth at 10 µM (MDA-MB-435): < 1%
- inhibition of growth at 10 µM (SK-MEL-2): < 1%
- inhibition of growth at 10 µM (SK-MEL-28): < 1%
- inhibition of growth at 10 µM (SK-MEL-5): 14.4%
- inhibition of growth at 10 µM (UACC-257): 13.5%
- inhibition of growth at 10 µM (UACC-62): < 1%
- inhibition of growth at 10 µM (IGROV-1): 16.4%
- inhibition of growth at 10 µM (OVCAR-4): 12.6%
- inhibition of growth at 10 µM (OVCAR-5): 17.9%
- inhibition of growth at 10 µM (NCI/ADR-RES): < 1%
- inhibition of growth at 10 µM (SK-OV-3): < 1%
- inhibition of growth at 10 µM (786-0): 38.2%
- inhibition of growth at 10 µM (A498): < 1%
- inhibition of growth at 10 µM (CAKI-1): 1%
- inhibition of growth at 10 µM (RXF 393): < 1%
- inhibition of growth at 10 µM (SN12C): < 1%
- inhibition of growth at 10 µM (TK-10): < 1%
- inhibition of growth at 10 µM (UO-31): 48.8%
- inhibition of growth at 10 µM (MDA-MB-231): < 1%
- inhibition of growth at 10 µM (Hs-578T): 17.9%
- inhibition of growth at 10 µM (T47D): 32.5%

SMILES: N#Cc1c(-c2ccc(Cl)cc2)nc(N/N=C2/C(=O)Nc3ccc(Br)cc32)nc1N1CCOCC1
- inhibition of growth at 10 µM (HL-60): < 1%
- inhibition of growth at 10 µM (RPMI-8226): < 1%
- inhibition of growth at 10 µM (SR): < 1%
- inhibition of growth at 10 µM (EKVX): < 1%
- inhibition of growth at 10 µM (HOP-62): < 1%
- inhibition of growth at 10 µM (HOP-92): < 1%
- inhibition of growth at 10 µM (NCI-H226): < 1%
- inhibition of growth at 10 µM (NCI-H23): 11.9%
- inhibition of growth at 10 µM (NCI-H322M): < 1%
- inhibition of growth at 10 µM (NCI-H460): < 1%
- inhibition of growth at 10 µM (NCI-H522): < 1%
- inhibition of growth at 10 µM (COLO 205): 1%
- inhibition of growth at 10 µM (HCC 2998): < 1%
- inhibition of growth at 10 µM (HCT-116): 16.8%
- inhibition of growth at 10 µM (HT-29): < 1%
- inhibition of growth at 10 µM (KM12): < 1%
- inhibition of growth at 10 µM (SW-620): < 1%
- inhibition of growth at 10 µM (SF-268): < 1%
- inhibition of growth at 10 µM (SF-295): < 1%
- inhibition of growth at 10 µM (SF-539): < 1%
- inhibition of growth at 10 µM (SNB-19): < 1%
- inhibition of growth at 10 µM (SNB-75): < 1%
- inhibition of growth at 10 µM (U-251): 33.6%
- inhibition of growth at 10 µM (Malme-3M): < 1%
- inhibition of growth at 10 µM (M14): < 1%
- inhibition of growth at 10 µM (MDA-MB-435): < 1%
- inhibition of growth at 10 µM (SK-MEL-2): < 1%
- inhibition of growth at 10 µM (SK-MEL-28): < 1%
- inhibition of growth at 10 µM (SK-MEL-5): < 1%
- inhibition of growth at 10 µM (UACC-257): < 1%
- inhibition of growth at 10 µM (UACC-62): < 1%
- inhibition of growth at 10 µM (IGROV-1): < 1%
- inhibition of growth at 10 µM (OVCAR-4): < 1%
- inhibition of growth at 10 µM (OVCAR-5): < 1%
- inhibition of growth at 10 µM (NCI/ADR-RES): < 1%
- inhibition of growth at 10 µM (SK-OV-3): < 1%
- inhibition of growth at 10 µM (786-0): < 1%
- inhibition of growth at 10 µM (A498): 26.3%
- inhibition of growth at 10 µM (CAKI-1): < 1%
- inhibition of growth at 10 µM (RXF 393): < 1%
- inhibition of growth at 10 µM (SN12C): < 1%
- inhibition of growth at 10 µM (TK-10): < 1%
- inhibition of growth at 10 µM (UO-31): 28.7%
- inhibition of growth at 10 µM (MDA-MB-231): 14.2%
- inhibition of growth at 10 µM (Hs-578T): < 1%
- inhibition of growth at 10 µM (T47D): < 1%
